Consider seven compounds from PMC9468506 (Current Research in Food Science, 2022).

Converted amounts (≈) assume the structure as drawn. Where two headings read alike, the source gives them in different places.

One experiment relates to anti-PBZ mAb. The experiment can be described thus: TRFMs-LFIA competitive lateral flow immunoassay with anti-PBZ mAb immunoprobe. It counts as binding, mouse. The note with it: for IC50: TRFMs-LFIA, coating antigen PBZ-2-BSA, optimal conditions; for CR: cross reactivity = IC50 (PBZ)/IC50 (structural analogue) x 100. An outline of the steps: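 Anti-analyte mAb coupled by EDC/NHS to carboxylated time-resolved fluorescent microspheres, activated in MES pH 6.0. Nitrocellulose strip has a T line of coating antigen (2 mg/mL) and a C line of goat anti-mouse IgG (0.16 mg/mL). Probe (7.5 μg/mL stock) and 100 μL standard are premixed 3 min, then the strip is dipped 3 min. The T/C fluorescence ratio gives B/B0 against log concentration. IC50 is taken at 50% B/B0, and CR = IC50 (analyte)/IC50 (analogue) × 100.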

In experiment [1] the test system is anti-PBZ antibody (mAb or pAb). As to conditions: icELISA, cited from earlier work.
A further experiment concerns anti-PBZ pAb. As to conditions: TRFIA, water and soil, ref Liu et al. (2016); cited from earlier work.

As usually defined, the IC50 is the concentration needed to halve the response being measured. As for `CCCCC(O)(Cn1cncn1)c1ccc(Cl)cc1Cl` (stereo not drawn) [Hexaconazole], in the experiment on anti-PBZ mAb, the IC50 was above 10 µg/mL and the CR is below 0.1%.

Turning to `CC(C)(C)[C@@H](O)[C@@H](Cc1ccc(Cl)cc1)n1cncn1` [Paclobutrazol], the IC50 was 0.0116 µg/mL (≈ 0.0395 µM) in experiment [1] (mAb, soil, ref Jin (2019)); 0.0087 µg/mL (≈ 0.0296 µM) in experiment [1] (mAb, wheat, ref Cao et al. (2014)); 0.01326 µg/mL (≈ 0.0451 µM) in experiment [1] (pAb, fruits, ref Ouyang et al. (2020)); 0.02135 µg/mL (≈ 0.0727 µM) in experiment [1] (pAb, water and soil, ref Wang (2016)); 0.00109 µg/mL (≈ 0.00371 µM) in the experiment on anti-PBZ pAb. In the experiment on anti-PBZ mAb, this compound came in with a CR of 100%.

`CC(C)(C)C(O)(CCc1ccc(Cl)cc1)Cn1cncn1` (stereo not drawn) [Tebuconazole]: in the experiment on anti-PBZ mAb, the IC50 is above 10 µg/mL and the CR is listed as below 0.1%.

In the experiment on anti-PBZ mAb, `CC(C)(C)C(=O)C(Oc1ccc(Cl)cc1)n1cncn1` (stereo not drawn) [Triadimefon] showed an IC50 of 0.44371 µg/mL (≈ 1.51 µM) and a CR of 2.10%.

In the experiment with anti-PBZ mAb, `CC(C)(C)C(O)C(Oc1ccc(Cl)cc1)n1cncn1` (stereo not drawn) [Triadimenol] displayed an IC50 of 0.92421 µg/mL (≈ 3.12 µM) and a CR of 1.01%.

In the experiment on anti-PBZ mAb, `CC(C)(C)C(O)/C(=C\c1ccc(Cl)cc1)n1cncn1` (stereo not drawn) [Uniconazole] had an IC50 of 3.81516 µg/mL (≈ 13.1 µM) and a CR of 0.25%.

In the experiment with anti-PBZ mAb, Diniconazole displayed an IC50 above 10 µg/mL and a CR below 0.1%.
